In data set [1] the test system is B16-F0. Briefly: Induction of melanogenesis-stimulating activity in mouse B16F0 cells assessed as increase in TRP-1 protein expression after 72 hrs by Western blotting analysis. The data set is classed as functional, cell-based. The method in brief:
(§1)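 B16 cells were treated for 72 h at 0–12.5 µM and lysed in RIPA with protease inhibitors (0 °C, 30 min). Lanes held 10 µg protein on 10% SDS–PAGE, transferred to PVDF and blocked with 2% BSA/TBST at 4 °C overnight. Primaries ran 2 h: MITF 1:1000, tyrosinase, TRP-1 and p-p38 1:200, TRP-2 and p38 1:100. HRP secondary was 1:5000 for 2 h, with ECL densitometry. GAPDH blotted; three independent experiments.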

In data set [2] the test system is B16-F0. The data set is described as follows: Intracellular melanogenesis-stimulating activity in mouse B16F0 cells at 12.5 uM after 72 hrs by spectrophotometry relative to control. The data set is classed as functional. The method in brief:
(§2)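 Cells were seeded at 5.0 × 10⁴ cells/well, adhered for 24 h, then treated with compound for 72 h. After a PBS wash, cells were lysed in 1 M NaOH at 100 °C for 30 min to solubilize melanin. Lysate absorbance at 405 nm served as the intracellular melanin index, expressed as % of DMSO control. Experiments were done twice.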

The subject of data set [3] is B16-F0. Briefly: Induction of melanogenesis-stimulating activity in mouse B16F0 cells assessed as increase in MITF protein expression after 72 hrs by Western blotting analysis. The data set is classed as functional, cell-based. The method in brief:
as §1

The subject of data set [4] is B16-F0. The data set is described as follows: Induction of melanogenesis-stimulating activity in mouse B16F0 cells assessed as increase in tyrosinase protein expression after 72 hrs by Western blotting analysis. The data set is classed as functional, cell-based. The method in brief:
as §1

The nature of data set [5]: Cytotoxicity against mouse B16F0 cells assessed as cell viability at 12.5 uM after 72 hrs by MTT assay. The data set is classed as cell-based. Conditions: read-out: Activity. The method in brief: (§3)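 B16-F0 cells were seeded at 5.0 × 10⁴ cells/well and allowed to adhere for 24 h at 37 °C. They were exposed for 72 h to compound at 200–10 µM or 50–6.25 µM, depending on compound series. MTT (5 mg/mL stock in PBS) was added for 4 h at 37 °C in 5% CO₂, then dissolved in isopropanol/0.04 N HCl and read at 590 nm. Viability is % of DMSO control; experiments were done twice.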

A short description of data set [6]: Cytotoxicity against mouse B16F0 cells assessed as cell viability at 6.25 uM after 72 hrs by MTT assay. The data set is classed as cell-based. Conditions: read-out: Activity. The method in brief: as §3
The nature of data set [7]: Cytotoxicity against mouse B16F0 cells assessed as cell viability at 25 uM after 72 hrs by MTT assay. The data set is classed as cell-based. The following applies: read-out: Activity. A digest of the protocol:
as §3

Data set [8] relates to B16-F0. Briefly: Intracellular melanogenesis-stimulating activity in mouse B16F0 cells at 25 uM after 72 hrs by spectrophotometry relative to control. The data set is classed as functional. The method in brief:
as §2

Data set [9] deals with B16-F0. Briefly: Extracellular melanogenesis-stimulating activity in mouse B16F0 cells at 6.25 uM after 72 hrs by spectrophotometry relative to control. The data set is classed as functional. The method in brief: (§4)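 B16-F0 cells in DMEM with 10% FBS were seeded at 5.0 × 10⁴ cells/well and adhered for 24 h. They were treated for 72 h at 200–10 µM or 50–6.25 µM, depending on compound series. Absorbance of the collected culture medium at 510 nm gave extracellular melanin, expressed as % of DMSO-treated control. Experiments were done twice.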

Data set [10] concerns B16-F0. Briefly: Intracellular melanogenesis-stimulating activity in mouse B16F0 cells at 6.25 uM after 72 hrs by spectrophotometry relative to control. The data set is classed as functional. The method in brief: as §2
Data set [11] concerns B16-F0. Briefly: Extracellular melanogenesis-stimulating activity in mouse B16F0 cells at 12.5 uM after 72 hrs by spectrophotometry relative to control. The data set is classed as functional. The method in brief:
as §4

Data set [12] deals with B16-F0. Briefly: Extracellular melanogenesis-stimulating activity in mouse B16F0 cells at 25 uM after 72 hrs by spectrophotometry relative to control. The data set is classed as functional. The method in brief:
as §4

Data set [13] concerns B16-F0. Briefly: Induction of melanogenesis-stimulating activity in mouse B16F0 cells assessed as increase in TRP-2 protein expression after 72 hrs by Western blotting analysis. The data set is classed as functional, cell-based. A digest of the protocol: as §1
Data set [14] deals with B16-F0. The data set is described as follows: Induction of melanogenesis-stimulating activity in mouse B16F0 cells assessed as increase in p38-MAPK protein expression after 72 hrs by Western blotting analysis. The data set is classed as functional, cell-based. A digest of the protocol: as §1
Data set [15] deals with B16-F0. The data set is described as follows: Induction of melanogenesis-stimulating activity in mouse B16F0 cells assessed as increase in p-p38 MAPK level after 72 hrs by Western blotting analysis. The data set is classed as functional, cell-based. A digest of the protocol:
as §1

Data set [16] concerns B16-F0. The data set is described as follows: Extracellular melanogenesis-stimulating activity in mouse B16F0 cells at 500 uM after 72 hrs by spectrophotometry relative to control. The data set is classed as functional.
The subject of data set [17] is B16-F0. The data set is described as follows: Intracellular melanogenesis-stimulating activity in mouse B16F0 cells at 500 uM after 72 hrs by spectrophotometry relative to control. The data set is classed as functional.
The nature of data set [18]: Cytotoxicity against mouse B16F0 cells assessed as cell viability at 250 uM after 72 hrs by MTT assay. The following applies: read-out: Activity. The data set is classed as cell-based.
In data set [19] the test system is B16-F0. The data set is described as follows: Extracellular melanogenesis-stimulating activity in mouse B16F0 cells at 125 uM after 72 hrs by spectrophotometry relative to control. The data set is classed as functional. A digest of the protocol: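 B16-F0 cells were seeded at 5.0 × 10⁴ cells/well, allowed to adhere for 24 h, then treated for 72 h. Culture medium was collected and its absorbance read at 510 nm as extracellular melanin. Results are % of DMSO-treated control; experiments repeated twice.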

A short description of data set [20]: Cytotoxicity against mouse B16F0 cells assessed as cell viability at 125 uM after 72 hrs by MTT assay. The following applies: read-out: Activity. The data set is classed as cell-based. A digest of the protocol:
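B16-F0 murine melanoma cells in DMEM with 10% FBS, penicillin and streptomycin, at 37 °C and 5% CO₂. Seeded at 5.0 × 10⁴ cells/well, adhered 24 h, then exposed 72 h. MTT (5 mg/mL stock in PBS) added for 4 h at 37 °C, formazan taken up in isopropanol with 0.04 N HCl, A590 read. Viability given as % of DMSO control; experiments repeated twice.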

In data set [21] the test system is B16-F0. Briefly: Intracellular melanogenesis-stimulating activity in mouse B16F0 cells at 125 uM after 72 hrs by spectrophotometry relative to control. The data set is classed as functional. A digest of the protocol:
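After 72 h treatment of B16-F0 cells (5.0 × 10⁴ cells/well, 24 h adherence), cells were washed with PBS and lysed in 1 M NaOH at 100 °C for 30 min to solubilise melanin. Lysate absorbance was read at 405 nm as intracellular melanin, expressed as % of DMSO control; experiments repeated twice.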

Data set [22] has as its system B16-F0. The data set is described as follows: Intracellular melanogenesis-stimulating activity in mouse B16F0 cells at 250 uM after 72 hrs by spectrophotometry relative to control. The data set is classed as functional.
The nature of data set [23]: Cytotoxicity against mouse B16F0 cells assessed as cell viability at 500 uM after 72 hrs by MTT assay. The data set is classed as cell-based. The following applies: read-out: Activity.
Data set [24] deals with B16-F0. The data set is described as follows: Extracellular melanogenesis-stimulating activity in mouse B16F0 cells at 250 uM after 72 hrs by spectrophotometry relative to control. The data set is classed as functional.

The source made the active and inactive calls. The calls are words filed in the database; no cut-off is given here.

Consider `COc1cc(O)c2c(=O)c(OC)c(-c3ccc(OC)c(O)c3)oc2c1` [AYANIN], for which the Activity result is “Dose-dependent effect” in data set [1]; 181.4% in data set [2]; “Dose-dependent effect” in data set [3]; “Dose-dependent effect” in [4]; 203.4% in [8]; 225.5% in data set [9]. The Activity in [10] was 127.7%; in [11], 228%; in data set [12], 298.7%; in [13] it was “Dose-dependent effect”; in data set [15], “Dose-dependent effect”. The viability at 72 h, 12.5 µM in [5] was 102%. Besides, the viability at 72 h, 6.25 µM in data set [6] was 95.3%. Moreover, in data set [7], the viability at 72 h, 25 µM was 90.2%. In addition, in data set [14], the outcome was inactive.

For the molecule `Cn1c(=O)c2nc[nH]c2n(C)c1=O.O` [THEOPHYLLINE], the Activity in data set [16] is 204%; in data set [17], 166.8%; in data set [19], 170.7%; in [21], 127.6%; in data set [22], 131.7%; in data set [24] it was 183.2%. Further, in [18], the viability at 72 h, 250 µM was 94.4%. In data set [20], the viability at 72 h, 125 µM was found to be 95.5%. For the same molecule, the viability at 72 h, 500 µM in data set [23] stood at 91.4%.

The values are drawn from ChEMBL document CHEMBL3286099, “Synthesized quercetin derivatives stimulate melanogenesis in B16 melanoma cells by influencing the expression of melanin biosynthesis proteins MITF and p38 MAPK” (Bioorg Med Chem, 2014).
